From the array DNA melting data of Ke et al. (doi:10.1101/2024.01.08.574731) come the findings set out here.

Data set [1] in a line: melting temperature; fluorescence melt of hairpins on a sequencing array, two-state fit, raised by 9.35 °C to match UV melts. The settings on record: sodium 0.088 M. The gist of the method: (§1)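 Bootstrapped two-state fits yielded melting temperature and folding enthalpy for library hairpins. Cy3 fluorescence, with annealed Cy3 and quencher oligos, was imaged on a sequenced MiSeq flow cell in 50 mM Na-HEPES pH 8.0, 25 mM NaCl in 2.5 °C steps up to 60 °C, and normalised to pre-quench Cy3 and to control constructs. Four replicates were combined by inverse variance, and fitted temperatures were raised by 9.35 °C to match UV melts.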

Data set [2] is described as follows: folding enthalpy; higher = less favourable; fluorescence melt of hairpins on a sequencing array, two-state fit. The following applies: sodium 0.088 M. In outline:
as §1

Take GCGATCGAAAGATGGCGC ((((((....)))..))): the Tm in data set [1] worked out at 53.2 °C. Further, the folding enthalpy in data set [2] was -34.8 kcal/mol.
On the same counts, the results for GCGATCGGAAACGATCAC (.(((((....))))).) are 46.5 °C and -14.7 kcal/mol.
Taken in the same sequence, the figures for GCGATCGGAAACGGTCGC ((((.((....)).)))) were 66.8 °C and -39.1 kcal/mol.
Taken in the same sequence, the figures for GCGATCTCGAAAGAGCGC (((..(((....)))))) were 56.3 °C and -33.1 kcal/mol.
Consider GCGATCTTCGC ((((...)))), for which, in data set [1], the Tm is 51.9 °C. For the same sequence, the folding enthalpy in data set [2] is -19.4 kcal/mol.
As for GCGATGACGAAAGTCCGC (((..(((....)))))), the Tm in data set [1] was determined as 52 °C. Further, in data set [2], the folding enthalpy was -20 kcal/mol.
On to GCGATGACTCGC ((((....)))), for which, in data set [1], the Tm is 47.2 °C. Also, in data set [2], the folding enthalpy was -21.7 kcal/mol.
On the same counts, the results for GCGATGCATCGC ((((....)))) are 59.6 °C and -32.1 kcal/mol.
Regarding GCGATGCGAAAGCAAAGC ((..(((....)))..)), the Tm in data set [1] was determined as 61 °C. Also, the folding enthalpy in data set [2] is -32.9 kcal/mol.
Taken in the same sequence, the figures for GCGATGCGAAAGCACGC (((.(((....)))))) were 68.4 °C and -23.4 kcal/mol.
Taken in the same sequence, the figures for GCGATGCGAAAGCACGGC ((..(((....)))..)) were 51.2 °C and -16.5 kcal/mol.
Taken in the same sequence, the figures for GCGATGCGAAAGCATGGC ((.((((....)))).)) were 64.6 °C and -21.2 kcal/mol.
GCGATGCGAAAGCCACGC (((..((....))..))): in data set [1], the Tm amounted to 52.1 °C. Also, the folding enthalpy in data set [2] is -21.1 kcal/mol.
As for GCGATGCGAAAGCCTCGC ((((.((....)).)))), the Tm in data set [1] worked out at 64.6 °C. The folding enthalpy in data set [2] is -40.3 kcal/mol.
Taken in the same sequence, the figures for GCGATGCGAAAGCCTGGC ((.(.((....)).).)) were 29.1 °C and -11.5 kcal/mol.
On the same counts, the results for GCGATGCGAAAGCTGCGC (((..((....))..))) are 64.2 °C and -22.7 kcal/mol.
On the same counts, the results for GCGATGCGAAAGCTTAGC ((.(.((....)).).)) are 56.9 °C and -23.6 kcal/mol.
On to GCGATGCGAAAGCTTTGC ((.(.((....)).).)), for which the Tm in data set [1] came out at 46.3 °C. Also, the folding enthalpy in data set [2] was -21.2 kcal/mol.
Taken in the same sequence, the figures for GCGATGGCTCGC ((((....)))) were 47.8 °C and -19.2 kcal/mol.
Taken in the same sequence, the figures for GCGATTCGAAAGAAACGC (((.(((....))).))) were 55.7 °C and -47.3 kcal/mol.
Taken in the same sequence, the figures for GCGATTCGAAAGAAGCGC (((.(((....))).))) were 68.7 °C and -39.7 kcal/mol.
As for GCGATTCTTCGC ((((....)))), the Tm in data set [1] was determined as 53.5 °C. Further, in data set [2], the folding enthalpy was -26.1 kcal/mol.
Taken in the same sequence, the figures for GCGATTTCTCGC ((((....)))) were 49.5 °C and -24.4 kcal/mol.
On the same counts, the results for GCGATTTTCGC ((((...)))) are 52.3 °C and -22 kcal/mol.
Regarding GCGCAACCGAAAGGTCGC (((..(((....)))))), the Tm in data set [1] came to 55 °C. Besides, the folding enthalpy in data set [2] was -23.9 kcal/mol.
Taken in the same sequence, the figures for GCGCAAGGAAACTCGCGC ((((.((....)).)))) were 54.6 °C and -36.1 kcal/mol.
Taken in the same sequence, the figures for GCGCAAGGAAACTTGCAC (.(((((....))))).) were 46.3 °C and -13.4 kcal/mol.
Taken in the same sequence, the figures for GCGCAATCGAAAGATCGC (((..(((....)))))) were 45.5 °C and -24.1 kcal/mol.
GCGCACCGAAAGGTCGC (((.(((....)))))): in data set [1], the Tm was found to be 67 °C. In addition, the folding enthalpy in data set [2] is -25.7 kcal/mol.
Taken in the same sequence, the figures for GCGCACGAAAGTGATCGC ((((((....)))..))) were 49.6 °C and -24.8 kcal/mol.
On the same counts, the results for GCGCACGAAAGTGCCCGC ((((((....)))..))) are 47 °C and -12 kcal/mol.
On the same counts, the results for GCGCACGGAAACGCGCGC ((((.((....)).)))) are 69 °C and -40.6 kcal/mol.
As to GCGCAGCGAAAGCACCGC (((..((....))..))), in data set [1], the Tm amounted to 45.2 °C. Further, the folding enthalpy in data set [2] is -8.24 kcal/mol.
Taken in the same sequence, the figures for GCGCAGCGAAAGCCCCGC (((..((....))..))) were 36.4 °C and -5.72 kcal/mol.
Taken in the same sequence, the figures for GCGCAGCGAAAGCCGGGC ((.(.((....)).).)) were 41.2 °C and -8.2 kcal/mol.
Taken in the same sequence, the figures for GCGCAGCGAAAGCTCCGC (((.(((....))).))) were 44.7 °C and -34.1 kcal/mol.
Consider GCGCAGCGAAAGCTTTGC ((..(((....)))..)), for which the Tm in data set [1] came to 38.8 °C. Further, the folding enthalpy in data set [2] is -6.59 kcal/mol.
On the same counts, the results for GCGCATCGAAAGATCGC (((.(((....)))))) are 55.8 °C and -37 kcal/mol.
On the same counts, the results for GCGCATGGAAACATACGC (((.(((....))).))) are 49.5 °C and -40.6 kcal/mol.
On the same counts, the results for GCGCATGGAAACATGTGC ((.((((....)))).)) are 57.1 °C and -36.5 kcal/mol.
In the case of GCGCCACGAAAGTGACGC (((.(((....))).))), the Tm in data set [1] is 66 °C. Moreover, in data set [2], the folding enthalpy was -38.4 kcal/mol.
On the same counts, the results for GCGCCAGGAAACTGACGC (((.(((....))).))) are 56 °C and -43.1 kcal/mol.
Taken in the same sequence, the figures for GCGCCAGGAAACTGGCAC (.(((((....))))).) were 47.5 °C and -12.2 kcal/mol.
Taken in the same sequence, the figures for GCGCCATCGAAAGATCGC (((..(((....)))))) were 42.5 °C and -24.3 kcal/mol.
Consider GCGCCCACGAAAGTGCGC (((..(((....)))))), for which the Tm in data set [1] was 56 °C. Besides, in data set [2], the folding enthalpy was -35.2 kcal/mol.
Taken in the same sequence, the figures for GCGCCCGAAAGGGACCGC ((((((....)))..))) were 50.3 °C and -22.7 kcal/mol.
Taken in the same sequence, the figures for GCGCCCGAAAGGGCTCGC ((((((....)))..))) were 52.4 °C and -13 kcal/mol.
Taken in the same sequence, the figures for GCGCCCGAAAGGGGTCGC ((((((....)))..))) were 58.3 °C and -19.5 kcal/mol.
GCGCCCGGAAACGAGCGC ((((.((....)).)))): in data set [1], the Tm turned out to be 60 °C. For the same sequence, the folding enthalpy in data set [2] was -38.9 kcal/mol.
Taken in the same sequence, the figures for GCGCCCGGAAACGGGCAC (.(((((....))))).) were 55.4 °C and -9.09 kcal/mol.
On the same counts, the results for GCGCCGACGAAAGTCCGC (((..(((....)))))) are 50 °C and -19.8 kcal/mol.
On the same counts, the results for GCGCCGCGAAAGCCTCGC (((..((....))..))) are 44.4 °C and -19.3 kcal/mol.
In the case of GCGCCGCGAAAGCGTTGC ((..(((....)))..)), the Tm in data set [1] was 47.6 °C. For the same sequence, the folding enthalpy in data set [2] was -15.3 kcal/mol.
Taken in the same sequence, the figures for GCGCCGCGAAAGCTGTGC ((.(.((....)).).)) were 53.9 °C and -20.4 kcal/mol.
For the sequence GCGCCGGGAAACCGGTGC ((.((((....)))).)), the Tm in data set [1] was 69 °C. The folding enthalpy in data set [2] is -31.5 kcal/mol.
On the same counts, the results for GCGCCTGGAAACAGGCAC (.(((((....))))).) are 47.9 °C and -11.9 kcal/mol.
In the case of GCGCGACGAAAGTCCCGC (((.(((....))).))), the Tm in data set [1] was determined as 57.5 °C. Also, the folding enthalpy in data set [2] is -42.8 kcal/mol.
In the case of GCGCGACGAAAGTCCGC (((.(((....)))))), the Tm in data set [1] came out at 66.8 °C. Besides, the folding enthalpy in data set [2] is -29 kcal/mol.
On the same counts, the results for GCGCGAGGAAACCCGCAC (.(((.(....).))).) are 38.1 °C and -16.8 kcal/mol.
Taken in the same sequence, the figures for GCGCGATCGAAAGATCGC (((..(((....)))))) were 60.6 °C and -6.32 kcal/mol.
On the same counts, the results for GCGCGCGAAAGCGATCGC ((((((....)))..))) are 52.8 °C and -18.5 kcal/mol.
Consider GCGCGCGAAAGCGTCCGC ((((((....)))..))), for which, in data set [1], the Tm was 53 °C. Also, the folding enthalpy in data set [2] was -14.9 kcal/mol.
Taken in the same sequence, the figures for GCGCGCTCGAAAGAGCGC (((..(((....)))))) were 66.8 °C and -6.02 kcal/mol.
On the same counts, the results for GCGCGGCGAAAGCCCAGC ((..(((....)))..)) are 57.5 °C and -16 kcal/mol.
On the same counts, the results for GCGCGGCGAAAGCTGTGC ((.(.((....)).).)) are 65.2 °C and -32.2 kcal/mol.
Regarding GCGCGTCGAAAGACCCGC (((.(((....))).))), in data set [1], the Tm worked out at 55.8 °C. Besides, the folding enthalpy in data set [2] is -37.3 kcal/mol.
For GCGCGTGGAAACACACGC (((.(((....))).))), in data set [1], the Tm was determined as 57.4 °C. Further, the folding enthalpy in data set [2] was -34.1 kcal/mol.
Taken in the same sequence, the figures for GCGCGTGGAAACACGTGC ((.((((....)))).)) were 64.1 °C and -52.1 kcal/mol.
For GCGCTAGGAAACTAACGC (((.(((....))).))), the Tm in data set [1] is 45.5 °C. Further, in data set [2], the folding enthalpy is -29.9 kcal/mol.
Regarding GCGCTATCGAAAGATCGC (((..(((....)))))), the Tm in data set [1] came to 44.2 °C. Besides, in data set [2], the folding enthalpy was -25.6 kcal/mol.
On the same counts, the results for GCGCTCGAAAGAGACGC ((((((....))).))) are 58 °C and -28.6 kcal/mol.
On the same counts, the results for GCGCTCGAAAGAGATCGC ((((((....)))..))) are 45.8 °C and -24.7 kcal/mol.
On the same counts, the results for GCGCTCGAAAGAGGACGC ((((((....)))..))) are 50 °C and -23.7 kcal/mol.
For the sequence GCGCTCGAAAGAGTCCGC ((((((....)))..))), in data set [1], the Tm was 42.8 °C. The folding enthalpy in data set [2] is -24.3 kcal/mol.
